Converted amounts (≈) assume the structure as drawn.
What was measured:
Bacteroides ovatus = test: Antibacterial activity against metronidazole-resistant Bacteroides ovatus MMX 3504; format: functional
[1] = Clearance in Beagle dog at 5 mg/kg, iv; format: ADME, organism-based, Canis lupus familiaris; conditions: in vivo
Outline: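 Plasma PK after single intravenous or oral dosing. Mice C57BL/6 at 5 mg/kg IV or 20 mg/kg PO; Sprague–Dawley rats at 10 mg/kg IV or 50 mg/kg PO; beagle dogs at 5 mg/kg IV or 25 mg/kg PO. AUC reported in ng·h/mL. Clearance from the IV arms in mL/min·kg.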

## CO[C@H]1/C=C/O[C@@]2(C)Oc3c(C)c(O)c4c(c3C2=O)C2=NC3(CCN(CCn5c([N+](=O)[O-])cnc5C)CC3)NC2=C(NC(=O)/C(C)=C\C=C\[C@H](C)[C@H](O)[C@@H](C)[C@@H](O)[C@@H](C)[C@H](OC(C)=O)[C@@H]1C)C4=O [RIFASUTENIZOL]
Bacteroides ovatus
  MIC: 0.12 mg/L (≈ 0.127 µM)
[1]
  clearance: 1.2 L/h/kg
